Screens as filed in PubChem BioAssay.
The list is not random: actives were taken first. Their share in the collection is about 3.6%.
PfHsp90 set2 – reduces growth (ATP signal) of yeast expressing P. falciparum Hsp90 | S. cerevisiae expressing PfHsp90, BacTiter-Glo ATP, 48 h; yeast lacking PDR1 and PDR3 efflux regulators | inhibition, % at 9.4 µM | 0.32% of 310,000 active | AID 504621;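 active means every replicate shows inhibition above about 80%, whatever the replicate mean, limit read from the data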
HIF act – HIF pathway transcriptional activation | U2OS HRE-luciferase reporter, luminescence; normalized: DMSO 0%, desferrioxamine 100% | AID 1910 | activation, % at 7.5 µM (by protocol) | 0.32% of 300,000 active;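 active means mean activation of at least 10% of the iron chelator positive control signal, with at least half of replicates also reaching 10%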
T cruzi inh – blocks replication of Trypanosoma cruzi; 1.4% of 300,000 active; inhibition, % (concentration not given with the values); T. cruzi beta-gal in NIH3T3, luminescence, 90 h;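 active means mean inhibition across valid replicates above about 55%, limit read from the data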;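 further: signal also drops with host cell toxicity which is not excluded here; higher percent means less beta-gal luminescence so fewer parasites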
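Assay system: NIH/3T3 host cells with β-galactosidase reporter T. cruzi; input: 5,000 host fibroblasts per well; compound: single 50 nL compound addition per well in DMSO; timing: ≥90 h infection period, 3 h prior cell attachment; measured by: GalScreen β-gal luminescence, detergent lysis, 60 min; evaluation: percent inhibition of parasite-derived β-gal signal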
CSC inhib – cancer stem cell inhibition | cancer stem cell-like cells viability, luminescence | inhibition, % at 7.5 µM | 1.1% of 300,000 active; in the data active means inhibition above about 75%; tested in HMLE shEcad cells
SKKanGAS inh – SKKanGAS growth inhibition; S. pyogenes SKKanGAS, kanamycin growth, BacTiter-Glo, 6 h; inhibition, % at 7.5 µM; 1.3% of 300,000 active;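 active means mean replicate score, as percent of positive control median, at least 50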;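 further: strain carries kanamycin resistance gene driven by streptokinase promoter and grows in 40 µg/ml kanamycin; loss of luminescence reflects streptokinase promoter inhibition or plain growth inhibition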
Beta apoptosis – blocks beta cell apoptosis. protection from apoptosis, % (concentration not given with the values). INS-1E cytokine-induced death, ATP luminescence, 48 h; percent of positive-control rescue, neutral wells zero. 0.8% of 300,000 active;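 active means Every replicate reaches about 75%, or at least half do and their mean reaches it too, limit read from the data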;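 further: higher means more ATP so stronger rescue from cytokine killing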
A number is an active result; n = inactive; x = no result given.

SMILES	PfHsp90 set2	HIF act	T cruzi inh	CSC inhib	SKKanGAS inh	Beta apoptosis
Nc1nc(=S)c2ncn([C@@H]3O[C@H](CO)[C@@H](O)[C@H]3O)c2[nH]1	n	x	x	98	x	n
CCOc1ccc(NC(=O)Nc2cc(OCC(F)(F)F)cc(OCC(F)(F)F)c2)cc1	n	n	n	n	n	n
O=C(NNC(=S)Nc1ccc(F)cc1F)c1ccco1	n	n	n	n	n	n
CCN(CC)c1ccc(/C=C(/C#N)c2nc3ccc(C)cc3[nH]2)c(OC(C)C)c1	n	n	84	n	n	n
CCOc1ccc(C2Nc3ccc4ccccc4c3-c3c2c(=O)oc2ccccc32)cc1 (stereo not drawn)	n	n	66	n	n	n
Cc1ccccc1C(=O)Nc1cccc(NC(=S)NC(=O)c2cccs2)c1	n	n	n	n	n	n
COCCCNC(=O)c1c(N)n(-c2cccc(S(N)(=O)=O)c2)c2nc3ccccc3nc12	n	n	n	n	n	n
COc1ccc(OC2C(=O)N(Cc3ccc4c(c3)OCO4)C2c2sccc2C)cc1 (stereo not drawn)	n	n	n	117	n	n
CCCC(=O)NC(c1ccc(OC)c(OC)c1)c1cc(Cl)c2cccnc2c1O (stereo not drawn)	100	n	56	n	n	91
CCCCCCCCCCCCCCCC[n+]1cccc(C(=O)N(CC)CC)c1	107	n	n	143	92	91
COc1ccc(C2c3cc4c(cc3OC(N3CCOCC3)C2C)OCO4)c(OC)c1 (stereo not drawn)	n	x	x	x	x	x
COC(=O)c1ccc(CSC2=NC[C@@H]3[C@@H]4C(=O)N(Cc5ccccc5)C(=O)[C@@H]4[C@](C)(C(=O)OC)N23)cc1	n	x	x	x	x	x
COc1cccc(NC(=O)COC(=O)C2=NN(c3ccccc3)C(=O)CC2)c1	n	x	x	x	x	n
COc1cc(C(Nc2ccccn2)c2ccc3ccc(C)nc3c2O)cc(OC)c1O (stereo not drawn)	n	n	n	n	n	n
CN(Cc1ccccc1)C(=O)COC(=O)C1CCN(S(=O)(=O)c2ccc3c(c2)OCCO3)CC1	n	n	n	x	n	n
Cc1ccccc1C(=O)c1c[nH]c(C(=O)N2CCN(c3ccccc3F)CC2)c1	n	n	n	n	n	n
CCn1c(SCC(=O)Nc2ccc(Cl)cc2)nc2nc3c(cc2c1=O)CCCC3	n	n	n	n	n	n
O=C(COn1nnc2ccc(C(F)(F)F)cc21)Nc1nnc(-c2ccccc2)o1	n	n	n	n	91	n
O=C(COc1ccccc1)N=C1SC2CS(=O)(=O)CC2N1c1ccc(F)cc1F (stereo not drawn)	n	n	n	n	n	n
COc1ccc(-n2c3c(cc(C#N)c2=O)C(=O)CCC3)cc1	n	n	n	n	n	n
O=C(NCC1CCCO1)c1ccc([N+](=O)[O-])s1 (stereo not drawn)	n	n	67	n	n	n
CCOC(=O)/C(=C\c1ccc([N+](=O)[O-])o1)NC(=O)c1ccccc1	n	n	68	n	n	n
C(=N\Nc1nc(N2CCOCC2)nc(N2CCOCC2)n1)/c1ccco1	x	n	n	n	n	n
Oc1ccc(CCNc2c3ccccc3nc3ccccc23)cc1O	n	18.2	n	76.1	n	n
Cc1cccc(OCCSc2nc(N)cc(N)n2)c1	n	n	n	n	n	n
SMILES	PfHsp90 set2	HIF act	T cruzi inh	CSC inhib	SKKanGAS inh	Beta apoptosis
O=[N+]([O-])c1cc(Br)c(Nc2ccccc2)c([N+](=O)[O-])c1	120	n	n	n	n	n
N=c1c2c(-c3ccccc3)c(-c3ccccc3)oc2ncn1CCCN1CCOCC1	n	n	n	n	n	x
O=c1[nH]c(-c2ccccc2)ncc1OCc1ccccc1	n	x	x	x	x	x
Cc1ccccc1C(=O)NNC(=S)NC(=O)c1cccs1	n	n	n	n	69	n
CSc1ccccc1C(=O)Nc1cc(C)ccc1C	n	n	n	78	n	n
Nc1nc(CCl)nc(Nc2cccc3ccccc23)n1	x	n	70	n	n	n
CCOC(=O)C(NC(=O)c1ccccc1Cl)(Nc1ccc(C)c(C)c1)C(F)(F)F (stereo not drawn)	n	n	n	n	n	n
Cc1ccc2ccc(C(Nc3ccccn3)c3ccccc3)c(O)c2n1 (stereo not drawn)	n	n	n	x	85	x
C/C(=N\OC(=O)c1c(-c2ccccc2Cl)noc1C)c1ccncc1	x	n	n	n	n	n
CCS(=O)(=O)c1nc(S(=O)(=O)c2ccc(Cl)cc2)c(N2CCC(O)CC2)s1	n	n	n	n	n	n
COc1ccc(-c2n(CC(=O)OC3CC(C)CCC3C(C)C)c3ccccc3[n+]2C)cc1 (stereo not drawn)	n	n	n	x	n	x
c1ccc2sc(SCSc3nc4ccccc4s3)nc2c1	n	n	n	n	54	n
O=c1cc(N=Nc2ccc(Cl)cc2)[nH]c(=O)[nH]1	n	n	n	116.5	97.5	n
Cc1ccc(C)c(-c2nnc(NC(=O)c3ccc([N+](=O)[O-])o3)o2)c1	n	n	n	n	80	n
CCCCCCCNC(=O)C1(CC2CC(c3cccc(Br)c3)=NO2)CCNCC1 (stereo not drawn)	n	n	n	159	n	x
Cc1nn(C)cc1S(=O)(=O)NCc1ccc2c(c1)OCO2	n	263	n	n	n	n
Oc1ccc(N=Nc2ccc(Br)cc2)c(O)c1	n	n	60.2	91.8	n	n
CCc1ccc(/C(C)=N/NC(=O)c2ccc(-n3cnnn3)cc2)cc1	n	x	x	x	x	n
O=c1oc2cc(O)ccc2cc1-c1nc2c(s1)CCc1ccccc1-2	n	x	x	83	x	n
COc1ccc(C2Nc3ccc4ccccc4c3-c3c2c(=O)oc2ccccc32)cc1 (stereo not drawn)	n	n	66	n	n	n
C#CCOCCOCCOCCNc1nc(N2CCN(C(=O)CCCCCCCCCCNC(=O)[C@@H](CCSC)n3cc(CCO)nn3)CC2)nc(N2CCN(C(=O)CCCCCCCCCCNC(=O)[C@H](CCCN=C(N)N)n3cc(C[C@@H](C)CC)nn3)CC2)n1	n	x	x	n	x	n
Cc1nc(C(=O)Nc2ccc(Cl)cc2Cl)nn1-c1cc(OC(C)C)c(Cl)cc1Cl	x	15	n	n	n	n
Oc1ccc(Cl)cc1CNCc1ccc(Cl)cc1	n	x	x	n	x	n
COc1ccc(CNc2oc(Cc3cccc4ccccc34)nc2C#N)cc1	n	n	n	n	54	n
O=C(CNC(=O)c1ccccc1)N/N=C/c1ccc([N+](=O)[O-])s1	n	n	76	n	n	n
SMILES	PfHsp90 set2	HIF act	T cruzi inh	CSC inhib	SKKanGAS inh	Beta apoptosis
CC(NS(=O)(=O)CCNC(=O)c1ccccc1)c1ccccc1 (stereo not drawn)	x	n	n	n	n	n
Cc1ccc(S(=O)(=O)N2CCOC23CCN(C(=O)c2ccc(Cl)cc2Cl)CC3)cc1	n	n	n	n	n	n
CC[C@H](C)Cc1cn([C@@H](CCCN=C(NC(=O)OC(C)(C)C)NC(=O)OC(C)(C)C)C(=O)NCCCCCCCCCCC(=O)N2CCN(C(=O)OC(C)(C)C)CC2)nn1	n	n	59	n	n	n
COC(=O)C1CCN(Cc2ccc(OCCCN3CCN(c4ccc([N+](=O)[O-])cc4)CC3)cc2)CC1	n	n	61	n	n	n
Cc1cccc(-n2cnc3cc(C(=O)N4CCc5ccccc54)ccc32)c1	n	n	n	n	n	n
CC(=O)c1cccc(NC(=O)CSC(=O)c2ccccc2)c1	x	30.1	n	n	n	n
